Experimental data pooled from the literature.
CSF1R: Macrophage colony-stimulating factor 1 receptor (CSF1R, Homo sapiens, UniProt P07333)
CSF1R autoinhibited: Macrophage colony-stimulating factor 1 receptor, autoinhibited (CSF1R, Homo sapiens, UniProt P07333)

CN(C)c1nccc(-c2cnc3ncccn23)n1
remaining binding (CSF1R; binding; 1 µM): 100%

COc1cnc(Nc2cccc(S(N)(=O)=O)c2)nc1N1CCN(c2ccccc2)C(=O)C1
remaining binding (CSF1R; binding; competition with immobilised ligand; 1 µM): 100%

O=C(c1ccc(Nc2nccc(-c3cc4ccccc4s3)n2)cc1)N1CCC(N2CCCC2)CC1
remaining binding (CSF1R; binding; competition with immobilised ligand; 1 µM): 42%

CS(=O)(=O)N1CCCC(NC(=O)[C@H](CCC2CCCCC2)NC(=O)c2ccc(CNc3ncnc4c3nnn4-c3ccccc3)cc2)C1 (stereo partly shown)
remaining binding (CSF1R autoinhibited; cell-free assay; competition with immobilised ligand; 0.1 µM): 100%

COc1ncc2cc3ccccc3nc2c1C#N
remaining binding (CSF1R; cell-free assay; competition with immobilised ligand; 5 µM): 96%

CC1CCCN1c1nccc(-c2cnn3ncccc23)n1 (stereo not shown)
remaining binding (CSF1R autoinhibited; binding; 1 µM): 99%

Cc1cc(-n2nc(Cc3cc(F)cc(C(F)(F)F)c3)nc2C)ccc1C(N)=O
remaining binding (CSF1R autoinhibited; cell-free assay; competition with immobilised ligand; 1 µM): 100%

CN(C)c1nccc(-c2cnn3ncccc23)n1
remaining binding (CSF1R; binding; 1 µM): 100%

Nc1ncc2c(n1)-c1c([nH]c3ccc(C#CC4CC4)cc13)CCCC2
remaining binding (CSF1R; binding; competition with immobilised ligand; 1 µM): 98%

C[C@H]1CCN(c2nccc(-c3cnn4ncccc34)n2)C1
remaining binding (CSF1R autoinhibited; binding; 1 µM): 75%

N#Cc1ccccc1CSc1nnc2c(n1)[nH]c1ccccc12
remaining binding (CSF1R; binding; competition with immobilised ligand; 10 µM): 100%

O=C(Nc1c[nH]nc1C(=O)NC1CCNCC1)c1cc(F)cc(F)c1
remaining binding (CSF1R; binding; competition with immobilised ligand; 1 µM): 100%

COc1ccc2c(O[C@@H]3C[C@H]4C(=O)N[C@]5(C(=O)O)CC5/C=C\CCCCC[C@H](NC(=O)OC5CCCC5)C(=O)N4C3)cc(-c3csc(NC(=O)C(C)C)n3)nc2c1C (stereo partly shown)
remaining binding (CSF1R; cell-free assay; competition with immobilised ligand; 1 µM): 71%

O=C(c1ccc(Nc2ncc(Cl)c(-c3ccc(Cl)s3)n2)cc1)N1CCC(N2CCCC2)CC1
remaining binding (CSF1R; binding; competition with immobilised ligand; 1 µM): 5.1%

C[C@@H]1CN(c2ccc3ncc(-c4ccc5[nH]nc(C6CC6)c5c4)n3n2)C[C@H](C)O1
remaining binding (CSF1R; binding; competition with immobilised ligand; 0.5 µM): 100%

Nc1cnc(N2CCc3cc(S(=O)(=O)Nc4c(F)cc(Cl)cc4F)cc(N4CCCC4=O)c32)nc1
remaining binding (CSF1R autoinhibited; cell-free assay; competition with immobilised ligand; 1 µM): 100%

O=C(NCCCN1CCOCC1)c1ccc(Nc2nccc(-c3cc4ccccc4s3)n2)cc1
remaining binding (CSF1R; binding; competition with immobilised ligand; 1 µM): 50%

N[C@H]1CCN(c2nccc(-c3cnn4ncccc34)n2)C1
remaining binding (CSF1R autoinhibited; binding; 1 µM): 100%

O=c1nc(-c2ccccn2)sc2ccccc12
remaining binding (CSF1R; cell-free assay; competition with immobilised ligand; 1 µM): 85%
